Tested on: HEK-293T
Test: Multiplex assay against HEK293T
Format: toxicity, cell-based
Details: human
Outline: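 Cells stained live at seeding with Hoechst33342, BioTracker Green Microtubule Cytoskeleton Dye, MitoTracker Red and Annexin V Alexa Fluor 680 were imaged on a CQ1 microscope at 37°C and 5% CO2 after compound addition. Their classification by CellPathfinder machine-learning gating ran from Hoechst high-intensity objects versus normal cells, to healthy, pyknosed or fragmented nuclei among normal cells, to mitotic or apoptotic among pyknosed cells. Tubulin, mitochondrial-mass and membrane-permeability phenotypes are per cents of healthy-nucleus cells.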

[1] = 12 h, 1 µM, compound concentration 1 uM, replicate 1
[2] = 12 h, 1 µM, compound concentration 1 uM, replicate 2
[3] = 12 h, 10 µM, compound concentration 10 uM, replicate 1
[4] = 12 h, 10 µM, compound concentration 10 uM, replicate 2
[5] = 24 h, 1 µM, compound concentration 1 uM, replicate 1
[6] = 24 h, 1 µM, compound concentration 1 uM, replicate 2
[7] = 24 h, 10 µM, compound concentration 10 uM, replicate 1
[8] = 24 h, 10 µM, compound concentration 10 uM, replicate 2
[9] = 48 h, 1 µM, compound concentration 1 uM, replicate 1
[10] = 48 h, 1 µM, compound concentration 1 uM, replicate 2
[11] = 48 h, 10 µM, compound concentration 10 uM, replicate 1
[12] = 48 h, 10 µM, compound concentration 10 uM, replicate 2

## CN1CCN(c2cc(-c3ccccc3)nc(N)n2)CC1
[1]
  Population Apoptotic (%): 40%
  Population Fragmented Nuclei (%): 8%
  Population Healthy Nuclei (%): 79%
  Population Hoechst High Intensity Objects (%): 6%
  Population Membrane Permeable-Phenotype (%): 0%
  Population Mitochondria Different-Phenotype (%): 35%
  Population Mitotic Cells (%): 60%
  Population Normal (%): 93%
  Population Pyknosed Nuclei (%): 11%
  Population Tubulin-Different-Phenotype (%): 21%
  Total Cell Count: 383
[2]
  Population Apoptotic (%): 34%
  Population Fragmented Nuclei (%): 5%
  Population Healthy Nuclei (%): 84%
  Population Mitochondria Different-Phenotype (%): 48%
  Population Mitotic Cells (%): 65%
  Population Pyknosed Nuclei (%): 10%
  Population Tubulin-Different-Phenotype (%): 16%
  Total Cell Count: 354
[3]
  Population Apoptotic (%): 23%
  Population Fragmented Nuclei (%): 7%
  Population Healthy Nuclei (%): 82%
  Population Hoechst High Intensity Objects (%): 7%
  Population Membrane Permeable-Phenotype (%): 0%
  Population Mitochondria Different-Phenotype (%): 46%
  Population Mitotic Cells (%): 76%
  Population Normal (%): 92%
  Population Pyknosed Nuclei (%): 9%
  Population Tubulin-Different-Phenotype (%): 30%
  Total Cell Count: 416
[4]
  Population Apoptotic (%): 36%
  Population Fragmented Nuclei (%): 6%
  Population Healthy Nuclei (%): 81%
  Population Hoechst High Intensity Objects (%): 10%
  Population Mitochondria Different-Phenotype (%): 63%
  Population Mitotic Cells (%): 63%
  Population Normal (%): 89%
  Population Pyknosed Nuclei (%): 12%
  Population Tubulin-Different-Phenotype (%): 20%
  Total Cell Count: 296
[5]
  Population Apoptotic (%): 20%
  Population Fragmented Nuclei (%): 9%
  Population Healthy Nuclei (%): 79%
  Population Hoechst High Intensity Objects (%): 4%
  Population Membrane Permeable-Phenotype (%): 1%
  Population Mitochondria Different-Phenotype (%): 16%
  Population Mitotic Cells (%): 79%
  Population Normal (%): 95%
  Population Pyknosed Nuclei (%): 11%
  Population Tubulin-Different-Phenotype (%): 12%
  Total Cell Count: 488
[6]
  Population Apoptotic (%): 36%
  Population Healthy Nuclei (%): 82%
  Population Mitochondria Different-Phenotype (%): 24%
  Population Mitotic Cells (%): 63%
  Population Pyknosed Nuclei (%): 8%
  Population Tubulin-Different-Phenotype (%): 8%
  Total Cell Count: 480
[7]
  Population Apoptotic (%): 44%
  Population Fragmented Nuclei (%): 13%
  Population Healthy Nuclei (%): 75%
  Population Hoechst High Intensity Objects (%): 6%
  Population Membrane Permeable-Phenotype (%): 0%
  Population Mitochondria Different-Phenotype (%): 32%
  Population Mitotic Cells (%): 55%
  Population Normal (%): 93%
  Population Pyknosed Nuclei (%): 11%
  Population Tubulin-Different-Phenotype (%): 19%
  Total Cell Count: 577
[8]
  Population Apoptotic (%): 34%
  Population Fragmented Nuclei (%): 9%
  Population Healthy Nuclei (%): 79%
  Population Hoechst High Intensity Objects (%): 9%
  Population Mitochondria Different-Phenotype (%): 50%
  Population Mitotic Cells (%): 65%
  Population Normal (%): 90%
  Population Tubulin-Different-Phenotype (%): 17%
  Total Cell Count: 378
[9]
  Population Apoptotic (%): 23%
  Population Fragmented Nuclei (%): 13%
  Population Healthy Nuclei (%): 78%
  Population Hoechst High Intensity Objects (%): 1%
  Population Membrane Permeable-Phenotype (%): 1%
  Population Mitochondria Different-Phenotype (%): 12%
  Population Mitotic Cells (%): 76%
  Population Normal (%): 98%
  Population Pyknosed Nuclei (%): 7%
  Population Tubulin-Different-Phenotype (%): 12%
  Total Cell Count: 745
[10]
  Population Apoptotic (%): 14%
  Population Healthy Nuclei (%): 80%
  Population Hoechst High Intensity Objects (%): 2%
  Population Membrane Permeable-Phenotype (%): 0%
  Population Mitochondria Different-Phenotype (%): 14%
  Population Mitotic Cells (%): 85%
  Population Normal (%): 97%
  Population Pyknosed Nuclei (%): 6%
  Population Tubulin-Different-Phenotype (%): 9%
  Total Cell Count: 804
[11]
  Population Apoptotic (%): 16%
  Population Fragmented Nuclei (%): 17%
  Population Healthy Nuclei (%): 75%
  Population Hoechst High Intensity Objects (%): 3%
  Population Membrane Permeable-Phenotype (%): 0%
  Population Mitochondria Different-Phenotype (%): 25%
  Population Mitotic Cells (%): 83%
  Population Normal (%): 96%
  Population Pyknosed Nuclei (%): 6%
  Population Tubulin-Different-Phenotype (%): 14%
  Total Cell Count: 861
[12]
  Population Apoptotic (%): 27%
  Population Fragmented Nuclei (%): 13%
  Population Healthy Nuclei (%): 81%
  Population Membrane Permeable-Phenotype (%): 1%
  Population Mitochondria Different-Phenotype (%): 24%
  Population Mitotic Cells (%): 72%
  Population Pyknosed Nuclei (%): 4%
  Population Tubulin-Different-Phenotype (%): 11%
  Total Cell Count: 645
